High-throughput results (PubChem)
T cruzi repl – blocks replication of Trypanosoma cruzi. inhibition, % (concentration not given with the values). AID 1885. T. cruzi beta-gal in NIH3T3, luminescence, 90 h. hit rate 1.4% among 300,000;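 active = mean inhibition across valid replicates above about 55%, limit read from the data; inconclusive = mean below that limit but half or more replicates reach it; inactive = mean below it, under half of replicates reach it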;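 also: signal also drops with host cell toxicity which is not excluded here; 0% = plate median of DMSO wells and 100% = zero luminescence signal; higher percent means less beta-gal luminescence so fewer parasites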
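System – NIH/3T3 host cells with β-galactosidase reporter T. cruzi · Doses – single 50 nL compound addition per well in DMSO · Reagent – 5000 T. cruzi trypomastigotes/well · Medium – Low-serum DMEM with 2% FBS · Timing – ≥90 h infection period, 3 h prior cell attachment · Evaluation – parasite load inhibition, % · Technique – GalScreen luminescence, 60 min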
XBP1 UPR activ – adaptive UPR (XBP1) activation | CHO-XBP1 luciferase reporter, IRE1-XBP1 UPR activation, luminescence; percent of tunicamycin response, DMSO as zero | AID 463104 | hit rate 0.33% among 330,000 | activation, % at 20 µM;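 active = versus positive control, 20 µM dose yields 30% or more activation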;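 also: 100% = tunicamycin at 10 µg/mL and 0% = DMSO only wells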
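Assay system: IRE1-XBP1 luciferase reporter CHO line. Input: 1000 cells/well. Buffer or medium: F12 with 10% serum. Doses: 20 µM, 1% DMSO. Times: overnight seeding at 37 °C, 6 h compound treatment at 37 °C. Technique: Steady-Glo luciferase glow luminescence, 10 min after reagent addition.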
CSC inhib – cancer stem cell inhibition; cancer stem cell-like cells viability, luminescence; inhibition, % at 7.5 µM; hit rate 1.1% among 300,000; in the data active = inhibition above about 75%; inconclusive = no clear call, values can overlap the other calls; tested in HMLE shEcad cells
Mdm2-MdmX inh – disrupts the human Mdm2-MdmX interaction; O15151+Q00987; inhibition, % at 8 µM; SaOS-2 split-luciferase Mdm2/MdmX complementation, luminescence; hit rate 3% among 330,000; AID 485346;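 active = inhibition of at least 50% at 8 µM in the primary screen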
Target sequence (O15151 whole entry, looked up): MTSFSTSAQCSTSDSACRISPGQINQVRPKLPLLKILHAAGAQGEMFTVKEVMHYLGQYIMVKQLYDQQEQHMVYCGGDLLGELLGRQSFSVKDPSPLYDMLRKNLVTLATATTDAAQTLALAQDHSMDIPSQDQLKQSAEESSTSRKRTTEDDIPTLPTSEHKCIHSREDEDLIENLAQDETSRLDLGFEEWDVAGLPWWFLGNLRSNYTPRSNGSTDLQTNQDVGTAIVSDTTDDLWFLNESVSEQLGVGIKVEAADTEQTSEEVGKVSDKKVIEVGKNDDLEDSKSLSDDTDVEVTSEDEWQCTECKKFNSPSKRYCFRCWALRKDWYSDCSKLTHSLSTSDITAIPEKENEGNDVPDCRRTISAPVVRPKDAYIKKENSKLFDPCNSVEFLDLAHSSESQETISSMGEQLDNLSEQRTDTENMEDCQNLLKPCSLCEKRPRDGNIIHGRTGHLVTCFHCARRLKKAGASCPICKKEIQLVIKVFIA
Target sequence (Q00987 whole entry, looked up): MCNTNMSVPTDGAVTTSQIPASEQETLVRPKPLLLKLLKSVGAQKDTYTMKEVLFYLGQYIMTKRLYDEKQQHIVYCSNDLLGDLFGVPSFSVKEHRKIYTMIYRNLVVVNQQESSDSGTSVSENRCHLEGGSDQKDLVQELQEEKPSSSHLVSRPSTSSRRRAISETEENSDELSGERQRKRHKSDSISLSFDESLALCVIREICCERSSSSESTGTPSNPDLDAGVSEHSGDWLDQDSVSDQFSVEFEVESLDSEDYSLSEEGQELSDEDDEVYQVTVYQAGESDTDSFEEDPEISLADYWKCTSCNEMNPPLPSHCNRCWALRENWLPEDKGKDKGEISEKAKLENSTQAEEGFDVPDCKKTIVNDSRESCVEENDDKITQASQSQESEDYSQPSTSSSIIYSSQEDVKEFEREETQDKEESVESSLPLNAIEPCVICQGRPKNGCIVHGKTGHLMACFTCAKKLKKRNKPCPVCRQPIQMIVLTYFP
CHOP UPR activ – apoptotic UPR (CHOP) activation; CHO-CHOP luciferase reporter, luminescence; percent of tunicamycin response over DMSO baseline; activation, % at 10 µM; hit rate 0.34% among 330,000;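 active = at 10 µM dose, activation of 40% or more, normalized to positive control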;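 also: 100% = tunicamycin at 10 µg/mL and 0% = DMSO alone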
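Test system: CHO CHOP reporter cells. Input: 500 CHO-CHOP cells per well. Medium: F12 with 10% FBS. Technique: luciferase luminescence. Measure: percent activation relative to tunicamycin control. Dosing: 10 µM compound, 0.5% DMSO. Timing: 16-18 h cell attachment, then 6 h compound exposure, 37 °C.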
Beta cell apopt – blocks beta cell apoptosis. INS-1E cytokine-induced death, ATP luminescence, 48 h; percent of positive-control rescue, neutral wells zero. protection from apoptosis, % (concentration not given with the values). hit rate 0.8% among 300,000. AID 435005;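 active = Every replicate reaches about 75%, or at least half do and their mean reaches it too, limit read from the data; inconclusive = At least half of replicates reach the limit but their mean does not; inactive = Under half of replicates reach the limit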;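 also: 0% = cytokine-treated negative control wells and 100% = positive control rescue; higher means more ATP so stronger rescue from cytokine killing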
* hit, by the source's call; ? = inconclusive; / = no result given. An excerpt weighted towards active compounds, which were near 5% of everything screened.

SMILES	T cruzi repl	XBP1 UPR activ	CSC inhib	Mdm2-MdmX inh	CHOP UPR activ	Beta cell apopt
C[C@]12c3[nH]c4cc(-c5ccco5)ccc4c3CCN1C(=O)[C@@H](CC(=O)NCCN1CCOCC1)C[C@@H]2C(=O)N1CCCCC1	/	3	/	15	2	/
O=C1C2=C(NC(=S)NC2c2ccc(Cl)cc2)NC(c2ccc(Cl)cc2)N1c1ccc(Cl)cc1 (stereo not drawn)	57*	9	101*	1	4	-12
CCC(C)NC(=O)c1cn(CC)c2cc(N3CCN(C(=O)c4ccco4)CC3)c(F)cc2c1=O (stereo not drawn)	-5	-4	-8	25	-2	14
CCN(CC)S(=O)(=O)c1cccc(NC(=O)CNc2cccc(S(=O)(=O)N3CCCC3)c2)c1	7	-2	13	29	6	112*
CC(=O)n1cc(Nc2ccccc2C(=O)O)c2ccccc21	-19	-6	-4	18	-1	-5
COc1cc(Br)cc2cc(C(=O)N3CCCCC3C)c(=O)oc12 (stereo not drawn)	-1	0	-2	-6	0	/
O=C1CC(c2ccccc2)CC(O)=C1C=NCc1ccccc1Cl (stereo not drawn)	-2	4	84*	35	-2	13
COc1cc(CNCCc2ccccc2F)ccc1OCC(=O)N1CCCCC1	62*	0	21	14	-2	-1
COc1ccccc1CNS(=O)(=O)c1ccc(-n2cnnn2)c(OC)c1	-9	-4	-6	13	0	-4
CC(C)Oc1ccc(CNCCC2(C(C)C)CCOC(C)(C)C2)cc1 (stereo not drawn)	68*	-3	10	18	-2	1
COc1cc(/C=C/c2nc3ccccc3s2)cc(OC)c1O	-2	12	-1	-13	3	-2
O=C(Cn1ncc(Cl)c(Cl)c1=O)c1ccc(Cl)cc1	75*	/	49	/	/	-35
Nc1ccc(N2CCN(c3ccc(Cl)c(Cl)c3)CC2)cc1	-22	4	92*	7	1	11
O=C(Nc1ccc(Cl)cc1Cl)NC1CCCC1	17	1	10	0	4	3
CCn1c(N2CCN(S(=O)(=O)c3ccc(Cl)cc3)CC2)nc2ccccc21	88*	-1	6	-6	4	15
CCn1c2ccccc2c2cc(NC(=O)COc3ccccc3OC)ccc21	19	1	63	38	1	-7
Cc1nnc(C)c2c(C)n(C(c3ccccc3)c3ccccc3)c(C)c12	59*	-1	14	-10	1	-4
COc1ccc(C2=NOC(C(=O)NCc3ccc(F)cc3)C2)cc1OC (stereo not drawn)	-24	7	61	44	0	21
CCOc1ccc(C(=O)OC2CCN(C)CC2)cc1	37	2	60	-5	-1	/
CCN(CC)CCNC(=O)c1cc2c(-c3ccc(Cl)cc3)nn(C)c2s1	40	-2	/	39	2	/
c1ccc(Cc2ccc(OCCCNC3CCCC3)cc2)cc1	67*	0	46	39	0	1
Cc1ccc2c(c1)S/C(=C/c1ccc[n+](C)c1)N2CCO	57*	1	1	-3	1	95*
CC(=O)Nc1ccc(NC(=O)CCCn2cnc3ccccc3c2=O)cc1	-13	0	-5	-8	1	1
C/C(=N/NC(=O)C(O)(c1ccccc1)c1ccccc1)c1ccc([N+](=O)[O-])o1	75*	-2	-4	12	1	-2
C=CCn1c(NC(=O)c2ccc(C)cc2)nc2ccccc21	61*	2	7	-44	7	17
SMILES	T cruzi repl	XBP1 UPR activ	CSC inhib	Mdm2-MdmX inh	CHOP UPR activ	Beta cell apopt
COc1cc(C(=O)NNC(=S)NC(=O)c2ccc(Cl)cc2)cc(OC)c1OC	70*	1	16	15	-1	18
COc1ccc(/C=C/C(=O)NCCSCc2ccco2)cc1	6	-2	-13	-6	1	/
C(=N\Nc1nc2ccccc2[nH]1)/c1ccccn1	69*	/	/	/	/	/
CCn1c(=O)c2cc(C(=O)N(C)c3ccccc3F)sc2c2ccccc21	69*	7	55	23	0	14
O=C(C1CCN(S(=O)(=O)c2ccccc2F)CC1)N1CCCC1	/	3	/	9	0	/
C#CCOCCOCCOCCNc1nc(N2CCOCC2)nc(N2CCN(C(=O)CCCCCCCCCCNC(=O)[C@H]([C@@H](C)CC)n3cc(CCCCN=C(N)N)nn3)CC2)n1	/	0	22	20	0	-6
CC(=O)C1=C(c2ccccc2)NC(=S)NC1c1cc(Cl)c(OC(C)C)c(Cl)c1 (stereo not drawn)	61*	0	31	30	0	-3
CCOC(=O)c1cnc(SCC(=O)Nc2ccc(N3CCOCC3)c(Cl)c2)nc1N	11	1	5	13	0	0
O=S(=O)(NCC(c1cccnc1)N1CCN(c2ccc(F)cc2)CC1)c1cc(F)ccc1F (stereo not drawn)	58*	-5	23	29	-1	-4
CCOC(=O)c1c(C)[nH]c(C(=O)OCC(=O)Nc2sc(C(=O)N(C)C)c(C)c2C(=O)OCC)c1C	69*	0	2	37	1	6
CC1CCCN(C(=O)C(=O)c2cn(CC(=O)N3CCCCCC3)c3ccccc23)C1 (stereo not drawn)	62*	-6	/	19	1	0
COc1ccc(C(=O)NC(=S)NNC(=O)c2cnccn2)cc1OC	-5	0	38	34	-2	82*
CCOC(=O)CSc1nc(C(C)(C)C)cc(C(F)(F)F)c1C#N	4	-2	-16	-5	2	-3
Cc1c(Cl)cccc1NC(=O)CN1CCC(C(O)(c2ccccc2)c2ccccc2)CC1	62*	-2	30	34	0	0
O=C(Nc1ccc(OC(F)(F)F)cc1)N1CCN(c2ccnc3cc(Cl)ccc23)CC1	64*	-3	64	22	4	68
CC1Cc2cccc3c(O)c(C(=O)c4nn[nH]n4)c(=O)n1c23 (stereo not drawn)	3	0	-7	16	1	2
Cc1ccccc1-c1cc(C(=O)Nc2sc(C)c(C)c2C(N)=O)c2ccccc2n1	19	4	/	30	1	93*
Cn1c2ccccc2c(=O)c2ccc(C#CC3(N)CCCCC3)cc21	21	0	40	36	2	6
CNC(=S)N1N=C(c2ccc(Br)cc2)CC1c1ccc(Br)cc1 (stereo not drawn)	78*	1	2	10	5	/
